Source: PubChem BioAssay (Sanford-Burnham Center for Chemical Genomics)
APJ ag: agonists of human APJ apelin receptor | P35414 | CHO-K1 APJ PathHunter beta-arrestin, luminescence; 0% DMSO wells, 100% apelin | activation, % at 20 µM | 0.11% of 330,000 active;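 active = activation more than six SD over the plate average, tested at 20 µM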
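Test system: CHO-K1 APJ beta-arrestin complementation cell line | Compound: Single test compound dose, 20 µM final, 1% DMSO | Incubation: Compound 90 min 25 °C, reagent 1 h | Measured by: beta-gal luminescence | Read-out basis: APJ–arrestin association signal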
CCR6 antagonist: CCR6 (human) receptor antagonism; CHO-K1 CCR6 PathHunter beta-arrestin, luminescence, CCL20-stimulated; inhibition, % at 20 µM; 0.49% of 340,000 active; P51684;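 active = compounds whose inhibition of the agonist-driven luminescence signal at 20 µM reaches about 50%, limit read from the data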;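 note: cells stimulated with CCL20 at 14 nM final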
APJ antag: APJ receptor antagonism; P35414; CHO-K1 APJ beta-arrestin complementation, luminescence; inhibition, % at 20 µM; 0.32% of 330,000 active;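 active = inhibition above about 40% at 20 µM, limit read from the data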;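 note: cells challenged with 10 nM apelin-13 agonist together with compound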
EBI2 antag: EBI2 (human) antagonism; P32249; EBI2 beta-arrestin recruitment, luminescence, 7a,25-OHC stimulated; inhibition, % at 5 µM; 0.81% of 360,000 active; in the data active = inhibition above about 38%;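 note: enzyme fragment complementation signal reports receptor beta-arrestin coupling in cells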
Target sequence (P32249 whole entry, looked up, the tested form may be a part): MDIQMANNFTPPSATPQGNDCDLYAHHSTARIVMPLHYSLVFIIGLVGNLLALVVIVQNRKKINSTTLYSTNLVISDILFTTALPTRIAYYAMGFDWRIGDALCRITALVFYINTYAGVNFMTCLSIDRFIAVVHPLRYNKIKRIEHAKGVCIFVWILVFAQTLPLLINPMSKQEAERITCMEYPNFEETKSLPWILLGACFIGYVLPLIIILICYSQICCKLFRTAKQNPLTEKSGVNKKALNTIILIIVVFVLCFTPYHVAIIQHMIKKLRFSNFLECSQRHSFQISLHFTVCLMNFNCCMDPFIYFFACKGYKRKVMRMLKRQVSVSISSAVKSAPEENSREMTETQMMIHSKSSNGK
CXCR6 block: blocks human CXCR6 beta-arrestin recruitment. inhibition, % at 20 µM. O00574. AID 602244. CHO-K1 PathHunter CXCR6 beta-arrestin, luminescence. 0.36% of 360,000 active; in the data active = inhibition above about 34%, passing the limit was not always enough;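 note: antagonist mode with CXCL16 agonist at 10 nM final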
Target sequence (O00574 whole entry, looked up): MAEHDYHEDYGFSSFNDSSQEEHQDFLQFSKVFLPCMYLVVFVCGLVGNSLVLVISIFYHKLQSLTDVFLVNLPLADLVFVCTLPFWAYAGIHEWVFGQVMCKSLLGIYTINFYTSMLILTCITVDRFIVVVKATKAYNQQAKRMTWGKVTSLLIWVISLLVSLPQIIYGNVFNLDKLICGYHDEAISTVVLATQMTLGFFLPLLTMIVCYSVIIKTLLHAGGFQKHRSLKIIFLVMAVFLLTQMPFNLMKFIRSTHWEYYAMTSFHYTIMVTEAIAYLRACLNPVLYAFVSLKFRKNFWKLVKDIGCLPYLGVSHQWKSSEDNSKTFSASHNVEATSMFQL
Of the large screens only hits and unclear results are named; the others gave an inactive call. Only some compounds are listed: those with a hit (about 1.5% of all), similar ones and a draw of the others.

O=C1NC[C@H](CC2CCCCC2)N(CCc2cccc3ccccc23)C1=O	none (no result: APJ ag, CCR6 antagonist, APJ antag)
O=c1cc(-c2c(F)c(F)c(F)c(F)c2F)oc2c(F)c(F)c(F)c(F)c12	APJ antag 52 (no result: CCR6 antagonist, EBI2 antag, CXCR6 block)
Cc1ccc(N2C(=O)C3C4C=CC(CC4)C3C2=O)cc1[N+](=O)[O-] (stereo unspecified)	none
Cc1cc(Oc2ccc(=O)n(C)n2)nc(SCc2ccccc2)n1	none
Cc1nc2ccc(C(=O)N/N=C/c3cc([N+](=O)[O-])ccc3O)cc2[nH]1	CCR6 antagonist 59.2
COc1cc2c(cc1OC)C(c1ccc(-c3ccccc3Cl)o1)=NCC2	EBI2 antag 49.1
CCOc1ccccc1Nc1cc(C)nc2ccc(C)cc12	none
O=C1/C(=C\c2ccc(O)cc2)SC(=S)N1c1cccnc1	CCR6 antagonist 64, APJ antag 57, CXCR6 block 49
O=C(O)c1cc(N=Nc2c(O)[nH]c3ccc([N+](=O)[O-])cc23)ccc1Cl	CXCR6 block 40
COc1cc(C(=O)NCCN2C(=O)S/C(=C\c3ccc(F)cc3)C2=O)ccc1OCC(=O)N1CCOCC1	none (no result: EBI2 antag, CXCR6 block)
O=C1/C(=C/c2ccc(O)cc2)SC(=S)N1CC1CCCO1 (stereo unspecified)	APJ antag 49
Nc1nc(-c2ccccc2)c(N=Nc2cccc3ccccc23)s1	CCR6 antagonist 54.6, CXCR6 block 42.8
CCOc1ccc(C(=O)NC(=S)Nc2cccnc2)cc1	none
Cn1cc(/C=C2\SC(=O)NC2=S)c2ccccc21	CCR6 antagonist 53
O=C1c2cccc3c([N+](=O)[O-])ccc(c23)C(=O)N1c1nccs1	CCR6 antagonist 73, CXCR6 block 43
FC(F)(F)C1=Nc2cccc3cccc(c23)N1	CCR6 antagonist 80.0, CXCR6 block 62.5
C[C@@H](C(=O)NC1CCN(Cc2ccccc2)CC1)N1C(=O)N2CCc3c([nH]c4ccccc34)[C@@]2(C)C1=O	none
O=C(c1ccccc1F)N1CCN(c2ccc([N+](=O)[O-])cc2-n2cccc2)CC1	none
O=[N+]([O-])c1ccc(O)c(/C=N/Nc2nn[nH]n2)c1	CXCR6 block 44.0 (no result: CCR6 antagonist)
Cc1c([N+](=O)[O-])cc(N2C(=O)C=CC2=O)cc1[N+](=O)[O-]	CXCR6 block 52 (no result: APJ ag, CCR6 antagonist, APJ antag)
CCOc1ccc(/C=C2\SC(N3CCc4ccccc4C3)=NC2=O)cc1	EBI2 antag 65.1
CCCNC(=O)[C@H]1N2C(=O)c3c(ccc(OC)c3OC)C2SC1(C)C (stereo partly specified)	none
COc1cc([N+](=O)[O-])cc(/C=N/NC(=O)C(C)Nc2cccc3ccccc23)c1O (stereo unspecified)	EBI2 antag 56, CXCR6 block 56
CN(C)C(=S)N=Nc1[nH]c2ccccc2c1O	CCR6 antagonist 63 (no result: EBI2 antag, CXCR6 block)
CCN1C/C(=C/c2cccc([N+](=O)[O-])c2)C(=O)/C(=C/c2cccc([N+](=O)[O-])c2)C1	CCR6 antagonist 62 (no result: APJ ag, APJ antag)
O=C1/C(=C\c2ccc(O)cc2)SC(=S)N1Cc1ccccc1	CCR6 antagonist 51
CCOc1ccc(N(CC)S(=O)(=O)c2ccc3c(c2)n(C)c(=O)c(=O)n3C)cc1	none
CCC(C)(C)c1nnc(NC(=O)C2CC(=O)N(CCc3ccc(F)cc3)C2)s1 (stereo unspecified)	none
CCOC(=O)C1CCCN(C2=NC(=O)/C(=C/c3ccc(OC)cc3OC)S2)C1 (stereo unspecified)	none
Cc1ccc(NS(=O)(=O)c2cc([N+](=O)[O-])ccc2NNC(=S)Nc2cccc(Cl)c2)c(C)c1	CCR6 antagonist 81, CXCR6 block 58 (no result: APJ ag, APJ antag)
CN1C(=O)/C(=C/c2ccc(O)c([N+](=O)[O-])c2)NC1=S	APJ antag 45
O=c1cc(CN2CCN(C/C=C/c3ccccc3)CC2)c2cc(O)c(-c3ccccc3)cc2o1	none
CCN1C(=O)/C(=C/C=C2/Sc3ccc4ccccc4c3N2CCO)SC1=S	CCR6 antagonist 51
O=[N+]([O-])c1c(Nc2ccccc2O)cc(Cl)c2nonc12	CCR6 antagonist 106, APJ antag 93, EBI2 antag 61, CXCR6 block 107
O=C(CCC(=O)Nc1ccc(F)cc1)N/N=C/c1cc([N+](=O)[O-])ccc1O	CCR6 antagonist 62.4
O=C1C=CC(=O)N1c1ccc(O)cc1	CCR6 antagonist 81
COc1ccc(NC(=O)CSc2nnc3ccc(-c4ccccn4)nn23)cc1OC	none
O=[N+]([O-])c1ccc(O)c(/C=N\N=C2c3ccccc3-c3ccccc32)c1	CCR6 antagonist 56.4
C=CCNc1nc(NCc2cccc(OC)c2)c2sc(-c3ccccc3)cc2n1	EBI2 antag 57.4 (no result: APJ ag, CCR6 antagonist, APJ antag)
CCOc1ccc(CCNC(=O)c2ccc(CS(=O)Cc3ccccc3Cl)o2)cc1 (stereo unspecified)	none
CC(=O)Nc1ccc(NC(=O)c2nc(S(=O)(=O)Cc3cccc(C)c3)ncc2Cl)cc1	CCR6 antagonist 58, CXCR6 block 47
O=C(c1ccc(C(F)(F)F)cc1)N1CCN(S(=O)(=O)c2ccc3c(c2)OCCCO3)CC1	EBI2 antag 51.1
Cc1cc(OCC(=O)N2CCCC2)ccc1Cl	none
Cc1c(C(=O)Nc2nccs2)sc2nc(-c3cccs3)cc(C(F)(F)F)c12	CCR6 antagonist 53
COCCC(=O)N1CCC(Oc2ccc(C(=O)N3CCCC(CCCO)C3)cc2)CC1 (stereo unspecified)	none
CCS(=O)(=O)c1ncc(Cl)c(C(=O)Nc2ccccc2OC)n1	EBI2 antag 79
CCS(=O)(=O)c1ncc(Cl)c(C(=O)Nc2ccc(C)cc2)n1	EBI2 antag 52.6
CC(C)(C)N(Cc1ccccc1)C(=O)COC(=O)C1CCN(c2ccc(C(F)(F)F)cn2)CC1	none
N#Cc1cc2c(nc1SCC(=O)Nc1sc3c(c1C#N)CCC3)CCC2	none
CCc1ccccc1NC(=O)CN1CCN(C(=O)CN2C(=O)NC3(CCCC3)C2=O)CC1	none
CCCN(C(=O)CSc1nc(C2CC2)n(-c2ccccc2)n1)C1CCS(=O)(=O)C1 (stereo unspecified)	none
COc1ccc(-c2cc(C(=O)N3CCN(C(=O)c4ccccc4F)CC3)[nH]n2)cc1	none
NC(N)=N/N=C/c1cc([N+](=O)[O-])ccc1O	none
COc1ccccc1/C=C\C(=O)NCC(=O)N/N=C/c1cccc(OC)c1O	none
C/C(=C1/C(=O)N(c2ccc([N+](=O)[O-])cc2)N=C1c1ccccc1)N(C)C	APJ antag 49.2 (no result: CCR6 antagonist, EBI2 antag, CXCR6 block)
Cc1cc(/C=N/n2c(COc3ccccc3)nc3ccccc3c2=O)c(O)c([N+](=O)[O-])c1	EBI2 antag 45.0
O=C(Nc1ccc(F)cc1)c1csc(Cc2ccccc2)n1	none
c1ccc(-c2nc(N3CCN(c4ccccc4)CC3)nc(-n3ccnc3)n2)cc1	none
Cc1nc(C)c(-c2csc(Nc3ccc(C(=O)O)c(O)c3)n2)s1	none
O=C(c1ccc(Cn2c(=S)[nH]c3ccc(Br)cc3c2=O)cc1)N1CCN(C2CCCCC2)CC1	none
O=S1(=O)C=C(Sc2nc3cc(Cl)ccc3o2)c2ccccc21	CCR6 antagonist 74, CXCR6 block 56
Cn1cc(C2=C(c3ccc(Cl)cc3Cl)C(=O)NC2=O)c2ccccc21	EBI2 antag 49.5
O=C1CSC(=S)N1/N=C/C=C/c1ccccc1	CXCR6 block 45.7
Oc1c(Br)cc(Br)cc1C=Nc1ccc2[nH]ncc2c1	APJ ag 14.3
COc1cc(C(=O)NC(=S)Nc2ccc([N+](=O)[O-])cc2)cc(OC)c1OC	APJ antag 41
